Laboratory results taken from ChEMBL document CHEMBL1155588, “Use of COMPARE analysis to discover functional analogues of bleomycin” (J Nat Prod, 2000).
Activity calls are given as the source filed them. No cut-off for these calls is given here.

Tests used:
[1] = Induction of pSP64 plasmid DNA relaxation by agarose gel electrophoresis in presence of Cu2+
Method in brief: (§1)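 Cell-free cleavage of supercoiled, covalently closed circular pSP64 plasmid DNA, with or without Cu2+. Reactions ran 1 h at 37 °C and were stopped with bromophenol blue in 30% glycerol. Products were resolved on 1% agarose containing 0.7 µg/mL ethidium bromide in Tris-borate-EDTA at 130 V for 3 h and viewed under UV. Forms I, II (nicked) and III (linear) were scored.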

[2] = Induction of supercoiled pSP64 plasmid DNA cleavage assessed as increase in nicked form 2 at 500 nM by agarose gel electrophoresis in presence of Cu2+; method in brief: as §1
[3] = Induction of supercoiled pSP64 plasmid DNA cleavage assessed as increase in linear duplex form 3 at 10 uM by agarose gel electrophoresis; method in brief: as §1
[4] = Induction of supercoiled pSP64 plasmid DNA cleavage assessed as increase in linear duplex form 3 by agarose gel electrophoresis; method in brief: as §1
[5] = Induction of supercoiled pSP64 plasmid DNA cleavage assessed as increase in nicked form 2 at 0.25 uM by agarose gel electrophoresis in presence of Cu2+; method in brief: as §1
[6] = Induction of supercoiled pSP64 plasmid DNA cleavage assessed as increase in nicked form 2 at 1 uM by agarose gel electrophoresis; method in brief: as §1
[7] = Induction of supercoiled pSP64 plasmid DNA cleavage assessed as increase in nicked form 2 at 2.5 uM by agarose gel electrophoresis in presence of Cu2+; method in brief: as §1
[8] = Induction of supercoiled pSP64 plasmid DNA cleavage assessed as increase in nicked form 2 at 10 uM by agarose gel electrophoresis; method in brief: as §1

Row | SMILES | Activity [1] | Activity [2] [%] | Activity [3] | Activity [4] | Activity [5] | Activity [6] [%] | Activity [7] | Activity [8] [%]
1 | Oc1cc(O)c2c(c1)O[C@@H](c1ccc(O)c(O)c1)[C@@H](O)C2 | Dose-dependent effect | > 50 | Active |  |  |  |  | 
2 | COc1cc([C@@H]2OC[C@@H]3[C@H]2CO[C@H]3c2cc(OC)c(O)c(OC)c2)cc(OC)c1O | Dose-dependent effect |  |  | inactive | Active | > 50 |  | 
3 | COc1cc(C=O)cc(OC)c1O | Dose-dependent effect |  |  | inactive |  |  | Active | > 50
4 | Oc1cc(O)c2c(c1)O[C@H](c1ccc(O)c(O)c1)[C@@H](O)C2 | Dose-dependent effect | > 50 | Active |  |  |  |  | 
